In ChEMBL document CHEMBL1155506 (J Med Chem, 2010):

How the values were obtained:
[1] = target: 5-hydroxytryptamine receptor 2A (Homo sapiens, UniProt P28223); experiment: Displacement of [125I]DOI from human recombinant 5HT2A receptor expressed in HEK293 cells by scintillation counting; format: cell-based
Outline: (§1)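 Crude plasma membranes from HEK293 cells stably expressing the human receptor (5–25 μg protein), in 20 mM HEPES pH 7.4 with 10 mM MgCl2. Incubated with 0.5 nM [125I]DOI and test compound (1 pM–10 μM) for 1 h at room temperature; nonspecific binding defined with 10 μM cold DOI. Filtered, washed with ice-cold Tris buffer and scintillation counted in triplicate.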

[2] = target: T1, 5-hydroxytryptamine receptor 2C (Homo sapiens, UniProt P28335); experiment: Displacement of [125I]DOI from human recombinant 5HT2C receptor expressed in HEK293 cells by scintillation counting; format: cell-based; outline: as §1
T1 sequence (P28335 whole entry): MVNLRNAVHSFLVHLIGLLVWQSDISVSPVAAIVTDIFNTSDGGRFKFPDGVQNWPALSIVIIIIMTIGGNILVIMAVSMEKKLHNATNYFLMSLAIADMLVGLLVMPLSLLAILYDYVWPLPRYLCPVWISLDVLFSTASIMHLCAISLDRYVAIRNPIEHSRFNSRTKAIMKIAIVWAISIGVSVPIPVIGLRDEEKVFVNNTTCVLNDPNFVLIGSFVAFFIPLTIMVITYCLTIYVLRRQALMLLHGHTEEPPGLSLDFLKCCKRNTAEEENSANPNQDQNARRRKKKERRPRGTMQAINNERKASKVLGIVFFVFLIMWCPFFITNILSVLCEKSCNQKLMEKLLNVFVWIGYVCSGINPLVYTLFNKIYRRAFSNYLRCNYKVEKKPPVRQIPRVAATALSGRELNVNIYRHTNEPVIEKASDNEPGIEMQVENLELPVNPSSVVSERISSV

[3] = target: T2, hERG (KCNH2) (Homo sapiens, UniProt Q12809); experiment: Inhibition of human ERG at 3 uM by patch clamp assay
[4] = Antiplatelet activity in human platelet rich plasma assessed as inhibition of ADP-induced aggregation preincubated for 1 min before 5-HT and ADP challenge measured after 3 mins by turbidimetry
[5] = target: T2, hERG (KCNH2); experiment: Inhibition of human ERG at 1 uM by patch clamp assay
[6] = target: Voltage-gated inwardly rectifying potassium channel KCNH2 (Homo sapiens, UniProt Q12809); experiment: Inhibition of human ERG by patch clamp assay
[7] = Cmax in Sprague-Dawley rat at 10 mg/kg, po after 24 hrs by HPLC/MS/MS assay; format: ADME, organism-based; parameters: dose 10 mg/kg, route oral; conditions: in vivo
Outline: (§2)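 Male rats fasted overnight before oral dosing; 10 mg/kg po and 2 mg/kg iv in 80% PEG400/20% phosphate buffered saline. Jugular vein blood was sampled at 0.25–21 h over 24 h, and heparin plasma was assayed by HPLC/MS/MS (MRM, positive electrospray, internal standard; LLOQ 1 ng/mL, ULOQ 2000 ng/mL). %F is taken relative to the 2 mg/kg iv dose. Mean of n = 3 animals.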

[8] = AUC (0 to last) in Sprague-Dawley rat at 10 mg/kg, po after 24 hrs by HPLC/MS/MS analysis; format: ADME, organism-based; parameters: time 0 - last, dose 10 mg/kg, route oral; conditions: plasma; outline: as §2
[9] = Half life in Sprague-Dawley rat at 10 mg/kg, po by HPLC/MS/MS analysis; format: ADME, organism-based; parameters: dose 10 mg/kg, route oral; conditions: in vivo; outline: as §2
[10] = Total clearance in Sprague-Dawley rat at 2 mg/kg, iv after 24 hrs by HPLC/MS/MS analysis; format: ADME, organism-based; parameters: dose 2 mg/kg, route intravenous; conditions: in vivo; outline: as §2
[11] = Volume of distribution at steady state in Sprague-Dawley rat at 2 mg/kg, iv after 24 hrs by HPLC/MS/MS analysis; format: ADME, organism-based; parameters: dose 2 mg/kg, route intravenous; conditions: in vivo, read-out: Vdss; outline: as §2
[12] = Bioavailability in Sprague-Dawley rat at 2 mg/kg, iv after 24 hrs by HPLC/MS/MS analysis; format: ADME, organism-based; conditions: in vivo; outline: as §2

T2 sequence (Q12809 whole entry): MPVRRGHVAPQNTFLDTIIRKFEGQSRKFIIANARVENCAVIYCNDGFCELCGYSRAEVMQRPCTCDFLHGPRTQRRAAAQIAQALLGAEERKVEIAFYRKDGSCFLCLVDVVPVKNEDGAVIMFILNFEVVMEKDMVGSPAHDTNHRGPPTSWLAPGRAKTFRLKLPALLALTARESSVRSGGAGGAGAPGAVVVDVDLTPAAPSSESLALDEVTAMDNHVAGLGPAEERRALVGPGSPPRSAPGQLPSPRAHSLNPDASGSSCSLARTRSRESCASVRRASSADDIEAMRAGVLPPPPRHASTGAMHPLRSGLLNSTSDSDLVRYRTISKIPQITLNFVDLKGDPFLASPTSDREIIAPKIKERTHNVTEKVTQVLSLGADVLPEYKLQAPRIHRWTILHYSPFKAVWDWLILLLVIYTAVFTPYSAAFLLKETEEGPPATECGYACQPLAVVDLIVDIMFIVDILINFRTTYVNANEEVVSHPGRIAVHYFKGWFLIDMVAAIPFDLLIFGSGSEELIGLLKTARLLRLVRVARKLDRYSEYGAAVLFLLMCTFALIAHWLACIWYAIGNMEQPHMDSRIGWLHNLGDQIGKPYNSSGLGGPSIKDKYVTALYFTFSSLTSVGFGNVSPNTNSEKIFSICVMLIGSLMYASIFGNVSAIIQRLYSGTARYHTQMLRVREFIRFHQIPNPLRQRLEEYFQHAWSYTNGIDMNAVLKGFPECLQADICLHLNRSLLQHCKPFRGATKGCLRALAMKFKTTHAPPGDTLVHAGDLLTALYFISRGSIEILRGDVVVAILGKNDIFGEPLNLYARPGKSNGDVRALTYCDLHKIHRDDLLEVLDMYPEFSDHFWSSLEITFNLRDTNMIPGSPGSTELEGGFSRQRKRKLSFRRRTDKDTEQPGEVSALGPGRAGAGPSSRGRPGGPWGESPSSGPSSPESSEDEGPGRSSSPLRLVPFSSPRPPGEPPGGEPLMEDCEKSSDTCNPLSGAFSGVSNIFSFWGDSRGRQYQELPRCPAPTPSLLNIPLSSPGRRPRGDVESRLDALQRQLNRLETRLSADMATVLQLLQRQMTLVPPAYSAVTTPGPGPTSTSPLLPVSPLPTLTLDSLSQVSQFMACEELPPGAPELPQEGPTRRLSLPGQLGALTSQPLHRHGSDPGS
5-hydroxytryptamine receptor 2A, sequence (P28223 whole entry): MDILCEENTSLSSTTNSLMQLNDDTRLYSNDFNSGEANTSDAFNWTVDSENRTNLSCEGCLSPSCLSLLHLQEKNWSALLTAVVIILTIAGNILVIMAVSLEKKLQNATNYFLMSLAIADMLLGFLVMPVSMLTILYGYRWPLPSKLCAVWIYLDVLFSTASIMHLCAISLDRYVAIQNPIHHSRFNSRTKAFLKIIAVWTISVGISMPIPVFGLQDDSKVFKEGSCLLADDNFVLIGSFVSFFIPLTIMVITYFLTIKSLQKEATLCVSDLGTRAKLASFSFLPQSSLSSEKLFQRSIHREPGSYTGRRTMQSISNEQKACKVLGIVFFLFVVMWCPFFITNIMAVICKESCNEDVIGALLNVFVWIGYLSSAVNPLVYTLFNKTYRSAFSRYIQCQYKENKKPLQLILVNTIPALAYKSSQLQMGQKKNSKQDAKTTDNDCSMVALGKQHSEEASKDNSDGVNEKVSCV
Voltage-gated inwardly rectifying potassium channel KCNH2, sequence (Q12809 whole entry): as the sequence (Q12809 whole entry) above

Structure (SMILES) | Ki [1] [µM] | Ki [2] [µM] | inhibition at 3 µM [3] [%] | IC50 [4] [µM] | inhibition at 1 µM [5] [%] | IC50 [6] [µM] | Cmax [7] [ng/mL] | AUC(0-t) at 24 h [8] [ng·h/mL] | half-life [9] [h] | clearance [10] [mL/min/kg] | Vd [11] [L/kg] | bioavailability [12] [%]
COc1cccc(C(=O)Nc2ccc(OCCNCCO)c(-c3ccnn3C)c2)c1 | 0.0018 | 5.87 | 36 | 0.0058 |  |  |  |  |  |  |  | 
COc1cccc(C(=O)Nc2ccc(OCCN)c(-c3ccnn3C)c2)c1 | 0.0022 | 2.35 | 22 | 0.0069 |  |  |  |  |  |  |  | 
Cn1nccc1-c1cc(NC(=O)c2ccc(F)cc2F)ccc1OCCN1CCOCC1 | 0.0086 | > 10 |  | 0.027 | 16 | 4.1 | 56 | 171 | 1.5 | 233 | 11.7 | 22
Cn1nccc1-c1cc(NC(=O)c2cccc(F)c2)ccc1OCCN1CCOCC1 | 0.0051 | > 10 | 43 | 0.086 |  |  |  |  |  |  |  | 
Cn1nccc1-c1cc(NC(=O)c2cccc(C(F)(F)F)c2)ccc1OCCN1CCC(F)(F)C1 | 0.012 | 9.25 | 50 | 0.189 |  |  |  |  |  |  |  | 
